Measurements pooled from the literature.
Protocols differ between the studies behind these lines.
Target: Serine/threonine-protein kinase WNK1 (WNK1, Homo sapiens, UniProt Q9H4A3)

For `CNC(=O)[C@@H]1CC[C@@H](n2c(-c3ccc4cnccc4c3)nc3ccc(C(=O)NCc4cccc(C(N)=O)c4)cc32)C1`, the remaining binding was 100% (binding; competition with immobilised ligand; 1 µM).
For `Cc1cnc(Nc2ccc(C(=O)N3CCC(N4CCCC4)CC3)cc2)nc1-c1cc2ccccc2s1`, the remaining binding was 90% (binding; competition with immobilised ligand; 1 µM).
`COc1ccnn2ncc(-c3ccnc(N(C)C)n3)c12` has a remaining binding of 100% (binding; 1 µM).
`O=C(NCCCN1CCOCC1)c1ccc(Nc2ncc(Cl)c(-c3ccc(Cl)s3)n2)cc1` gave a remaining binding of 89% (binding; competition with immobilised ligand; 1 µM).
For `Cc1cc(-n2nc(Cc3cc(F)cc(C(F)(F)F)c3)nc2C)ccc1C(N)=O`, the remaining binding was 100% (cell-free assay; competition with immobilised ligand; 1 µM).
`COc1cnc(Nc2cccc(S(N)(=O)=O)c2)nc1N1CCN(c2ccccc2)CC1` gave a remaining binding of 88% (binding; competition with immobilised ligand; 1 µM).
For `F[C@@H]1CCN(c2nccc(-c3cnn4ncccc34)n2)C1`, the remaining binding was 100% (binding; 1 µM).
`O=C(NCC1CCOCC1)c1n[nH]cc1NC(=O)c1c(F)cccc1F` has a remaining binding of 100% (binding; competition with immobilised ligand; 1 µM).
For `CN(C)c1ncc(F)c(-c2cnn3ncccc23)n1`, the remaining binding was 87% (binding; 1 µM).
`O=C(NCCCN1CCOCC1)c1ccc(Nc2nccc(-c3cc4ccccc4s3)n2)cc1` gave a remaining binding of 98% (binding; competition with immobilised ligand; 1 µM).
With `CS(=O)(=O)N1CCCC(NC(=O)[C@H](CCC2CCCCC2)NC(=O)c2ccc(CNC(=O)c3cnc4ccccn34)cc2)C1` (stereo partly drawn) the remaining binding was 99% (cell-free assay; competition with immobilised ligand; 0.1 µM).
`C[C@H]1CCN(c2nccc(-c3cnn4ncccc34)n2)C1` gave a remaining binding of 91% (binding; 1 µM).
With `CN(C)C(=O)Cn1cc(-c2nc([C@@](C)(c3ccc(-c4cnc(N)nc4)cc3)C3CC3)no2)cn1` the remaining binding was 94% (cell-free assay; competition with immobilised ligand; 1 µM).
The remaining binding of `CN(C)c1nccc(-c2cnn3ncccc23)n1` is reported as 100% (binding; 1 µM).
`CC(C)(O)c1cncc(-c2nc3ccc(F)cc3n2C2CC2)c1` has a remaining binding of 100% (cell-free assay; competition with immobilised ligand; 1 µM).
With `COc1ncc2cc3ccccc3nc2c1C#N` the remaining binding was 95% (cell-free assay; competition with immobilised ligand; 5 µM).
`O=C(O)[C@H]1[C@H](Cn2nnc3ccccc3c2=O)CC[C@@H]1C(=O)c1ccc(OCCC2CCOCC2)cc1` has a remaining binding of 100% (cell-free assay; competition with immobilised ligand; 1 µM).
`Nc1ncc2c(n1)-c1c([nH]c3ccc(C#CC4CC4)cc13)CCCC2` gave a remaining binding of 97% (binding; competition with immobilised ligand; 1 µM).
